Test results: ChEMBL document CHEMBL4373712, “Bioactivatable Pseudotripeptidization of Cyclic Dipeptides To Increase the Affinity toward Oligopeptide Transporter 1 for Enhanced Oral Absorption: An Application to Cyclo(l-Hyp-l-Ser) (JBP485)” (J Med Chem, 2019)
The source made the active and inactive calls. No cut-off for these calls is given here.

How the values were obtained:
[1] = target: T1, Solute carrier family 22 member 1 (Homo sapiens, UniProt O15245); assay: Substrate activity at OCT1 in human Caco2 cells assessed as protein-mediated drug uptake at 0.5 mM measured after 10 mins in absence of OCT1 substrate metformin by UPLC-MS/MS analysis; assay type: ADME, cell-based; settings: caco-2, 10 min, 500 µM
T1 sequence (O15245 whole entry): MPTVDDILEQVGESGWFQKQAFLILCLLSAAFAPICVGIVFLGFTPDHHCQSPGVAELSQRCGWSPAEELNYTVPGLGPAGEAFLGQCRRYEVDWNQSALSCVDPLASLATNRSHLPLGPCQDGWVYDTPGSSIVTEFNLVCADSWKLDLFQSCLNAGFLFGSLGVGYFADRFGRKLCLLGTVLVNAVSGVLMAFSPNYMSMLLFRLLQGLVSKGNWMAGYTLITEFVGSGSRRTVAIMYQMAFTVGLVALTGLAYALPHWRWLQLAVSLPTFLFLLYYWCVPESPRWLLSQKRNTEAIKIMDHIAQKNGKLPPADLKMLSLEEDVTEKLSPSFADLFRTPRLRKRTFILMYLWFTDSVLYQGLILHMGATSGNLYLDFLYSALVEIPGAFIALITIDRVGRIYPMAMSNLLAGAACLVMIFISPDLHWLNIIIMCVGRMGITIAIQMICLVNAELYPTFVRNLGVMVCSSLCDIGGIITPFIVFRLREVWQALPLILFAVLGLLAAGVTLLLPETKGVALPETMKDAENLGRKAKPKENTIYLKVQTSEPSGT
Summary of the method: (§1)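 Caco-2 cells in 24-well plates took up 0.5 mM compound for 10 min at 37 °C, with or without 50 mM captopril ([…]) or metformin (OCT1-3 substrate). Cells were washed in ice-cold PBS and homogenised in water; lysate protein was measured and drug assayed by UPLC-MS/MS. n=3.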

[2] = target: T2, Solute carrier family 22 member 3 (Homo sapiens, UniProt O75751); assay: Substrate activity at OCT3 in human Caco2 cells assessed as protein-mediated drug uptake at 0.5 mM measured after 10 mins in absence of OCT1 substrate metformin by UPLC-MS/MS analysis; assay type: ADME, cell-based; settings: caco-2, 10 min, 500 µM; summary of the method: as §1
T2 sequence (O75751 whole entry): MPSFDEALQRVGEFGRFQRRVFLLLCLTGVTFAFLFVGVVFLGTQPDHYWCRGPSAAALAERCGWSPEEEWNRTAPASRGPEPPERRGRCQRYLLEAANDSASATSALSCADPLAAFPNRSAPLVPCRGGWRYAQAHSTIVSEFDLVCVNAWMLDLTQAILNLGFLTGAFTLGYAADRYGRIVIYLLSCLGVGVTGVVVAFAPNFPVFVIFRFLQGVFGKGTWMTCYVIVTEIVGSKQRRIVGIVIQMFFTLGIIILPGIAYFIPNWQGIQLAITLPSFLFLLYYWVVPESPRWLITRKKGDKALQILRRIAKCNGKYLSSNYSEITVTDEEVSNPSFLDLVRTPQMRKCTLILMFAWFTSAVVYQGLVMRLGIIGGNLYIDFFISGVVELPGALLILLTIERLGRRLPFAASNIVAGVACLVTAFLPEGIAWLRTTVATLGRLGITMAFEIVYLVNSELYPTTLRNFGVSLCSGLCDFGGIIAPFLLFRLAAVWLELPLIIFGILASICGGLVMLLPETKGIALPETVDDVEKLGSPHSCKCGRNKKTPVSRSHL

[3] = AUC (0 to t) in Beagle dog at 12 mg/kg, po by UPLC-MS/MS analysis; assay type: ADME, organism-based, Canis lupus familiaris; settings: in vivo
Summary of the method: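 Male beagle dogs, 2 years old, 8-10 kg, n=6. Single oral dose of 12 mg/kg (prodrug dosed as JBP485 equivalent) given in aqueous solution. Jugular venipuncture blood taken at 0.167-8 h into sodium heparin tubes. Plasma JBP485 measured by UPLC-MS/MS; AUC0-t and Cmax from the concentration-time profiles.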

[4] = Tmax in Sprague-Dawley rat at 12 mg/kg, po by UPLC-MS/MS analysis; assay type: ADME, organism-based; settings: in vivo
Summary of the method: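 Fasted male SD rats (200–250 g), oral 12 mg/kg (prodrugs calculated as JBP485). Jugular blood 0.083–10 h, centrifuged, plasma JBP485 by UPLC-MS/MS; n=6.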

[5] = Cmax in Sprague-Dawley rat assessed as JBP485 level at 12 mg/kg, po by LC-MS/MS analysis; assay type: ADME, organism-based; design: dose 12 mg/kg, route oral; settings: in vivo
Summary of the method: (§2)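 Male SD rats, 200-250 g, fasted 12 h with water, n=6. Oral dose of 12 mg/kg as JBP485 equivalent; dose-effect arms at 12 and 100 mg/kg. JBP485 given iv at 6 mg/kg as the reference. Jugular blood taken at 0.083-10 h. Plasma JBP485 by UPLC-MS/MS. Absolute F = (AUCpo×Div)/(AUCiv×Dpo)×100%, using AUC0-t.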

[6] = Cmax in Sprague-Dawley rat at 12 mg/kg, po by UPLC-MS/MS analysis; assay type: ADME, organism-based; design: dose 12 mg/kg, route oral; settings: in vivo; summary of the method: as §2
[7] = AUC (0 to t) in Sprague-Dawley rat at 6 mg/kg, iv by UPLC-MS/MS analysis; assay type: ADME, organism-based; settings: in vivo; summary of the method: as §2
[8] = AUC (0 to t) in Sprague-Dawley rat assessed as JBP485 level at 12 mg/kg, po by LC-MS/MS analysis; assay type: ADME, organism-based; settings: in vivo; summary of the method: as §2
[9] = Half life in pH 1.2 simulated gastric fluid at 5 mM by HPLC analysis; assay type: ADME
Summary of the method: (§3)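 Compound at 5 mM in 0.1 M HCl, pH 4.5 acetate buffer, pH 5.8/6.8/7.2 phosphate buffers, SGF (pH 1.2) and SIF (pH 6.8), prepared per Chinese Pharmacopoeia. Samples taken at 0-20 h and analyzed by HPLC-UV. k = 2.303×slope of log C versus time; t1/2 = 0.693/k.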

[10] = Half life in pH 6.8 phosphate buffer at 5 mM by HPLC analysis; assay type: physicochemical; summary of the method: as §3
Rattus norvegicus [11] = assay: (§4) Anti-hepatitis activity in ANIT-induced Sprague-Dawley rat model of liver injury assessed as reduction in hepatocellular edema at 3.125 to 25 mg/kg, po administered 30 mins prior to ANIT challenge and subsequent dosing at 8, 22, 32, and 46 hrs post ANIT challenge and measured 48 hrs post ANIT challenge by H and E staining-based assay; assay type: functional, organism-based
Summary of the method: (§5)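 ANIT 50 mg/kg ip liver-injury model in male SD rats, 6 per group. Oral or ip treatment at 30 min before and 8, 22, 32 and 46 h after ANIT. Liver excised at 48 h, fixed in 4% formalin, stained with H&E, and examined microscopically for hepatocellular edema and necrosis.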

Rattus norvegicus [12] = assay: as §4, with “liver necrosis” for “hepatocellular edema”; assay type: functional, organism-based; summary of the method: as §5
Rattus norvegicus [13] = assay: as §4, with “serum alanine aminotransferase level” for “hepatocellular edema”, “challenge” for “challenge by H and E staining-based assay”; assay type: functional, organism-based
Summary of the method: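 ANIT (50 mg/kg ip, olive oil) cholestatic liver injury in male SD rats, 6 per group. Oral or ip dosing (UDCA 100 mg/kg po in CMC-Na) at 30 min before and 8, 22, 32 and 46 h after ANIT. Serum collected at 48 h from the abdominal aorta; ALT and AST activities measured with kits.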

| Drug uptake [1] | Drug uptake [2] | AUCt [3] [nM/ml.hr] | Tmax [4] [h] | Cmax [5] [nM/ml] | Cmax [6] [µM] | AUCt [7] [µM·h] | AUCt [8] [nM/ml.hr] | half-life at 5000 µM [9] [h] | half-life at 5000 µM [10] [h] | Structure (SMILES) | Activity (Rattus norvegicus [11]) | Activity (Rattus norvegicus [12]) | Activity (Rattus norvegicus [13]) |
| --- | --- | --- | --- | --- | --- | --- | --- | --- | --- | --- | --- | --- | --- |
| Not Active | Not Active | 89.15 | 1.25 | 27.84 | 27.8 | 194 | 81.4 | > 20 | > 20 | O=C1N[C@@H](CO)C(=O)N2C[C@H](O)C[C@@H]12 | – | – | – |
| Not Active | Not Active | – | – | – | – | – | – | > 20 | 7.7 | CC(C)[C@H](N)C(=O)OC[C@@H]1NC(=O)[C@@H]2C[C@@H](O)CN2C1=O | Active | Active | Active |
